The results in this text go back to publication PMC3149845 (The Journal of neuroscience : the official journal of the …, 2011).

“Also recorded” adds a separate entry of the source. Like-named read-outs stand apart in the source and are kept apart here. Peptide text beside a SMILES is read from it.

One test has as its target smTas1R2/smTas1R3 (Saimiri sciureus, UniProt A3QP08). In words: Ca2+ mobilization, wild type squirrel monkey sweet taste receptor. In kind it is cell-based, squirrel monkey (Saimiri sciureus). The settings on record: HEK293E cells with Gα16-gust44.
The target of test [1] is hTas1R2:S40T/V66L/I67S/D142E+hTas1R3 (Homo sapiens, UniProt Q8TE23, D142E/I67S/S40T/V66L). Description: Ca2+ mobilization, mutated human receptor. In kind it is cell-based. The settings on record: aspartame 10mM, neotame 1mM, sucralose 2 mM; compared with hTas1R2/hTas1R3. The method in brief: (§1)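 HEK293E cells grown at 37°C in Opti-MEM with 5% FBS and seeded at 50,000/well. Cells co-lipofected with Tas1R plasmids and Gα16-gust44 (0.06 μg each per well); medium changed at 20 h, assayed 24 h later. Cells loaded 1 h with Fluo-4 AM in HEPES-buffered HBSS. Tastant added at 30 s; fluorescence (ex 488/em 525 nm) read every 2 s for 150 s more. ΔF/F normalised to human receptor maximal sucralose response; mean ± SEM, three independent experiments.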

Test [2] addresses smTas1R2:T40S/L66V/S67I/E142D+smTas1R3 (Saimiri sciureus, UniProt A3QP08, E142D/L66V/S67I/T40S). In words: Ca2+ mobilization, mutated squirrel monkey receptor. In kind it is cell-based, squirrel monkey (Saimiri sciureus). Particulars: aspartame 10mM, neotame 1mM, sucralose 2 mM; compared with smTas1R2/smTas1R3. On the technique in general: A change in cytosolic calcium serves as a functional read-out for many receptors and channels.

Test [3] has as its target T1, h(1–572)smTas1R2 + hTas1R3 (Homo sapiens, UniProt Q8TE23, A658V/A782V/G696S/I595M/I692T/L639V/L764F/L798F/M682V/M697L/P624L/P678S/P710T/Q592E/S703N/S784D/T716M/V687A/V718I/V741A).
T1 sequence (Q8TE23 20-839 Q592E/I595M/P624L/L639V/A658V/P678S/M682V/V687A/I692T/G696S/M697L/S703N/P710T/T716M/V718I/V741A/L764F/A782V/S784D/L798F): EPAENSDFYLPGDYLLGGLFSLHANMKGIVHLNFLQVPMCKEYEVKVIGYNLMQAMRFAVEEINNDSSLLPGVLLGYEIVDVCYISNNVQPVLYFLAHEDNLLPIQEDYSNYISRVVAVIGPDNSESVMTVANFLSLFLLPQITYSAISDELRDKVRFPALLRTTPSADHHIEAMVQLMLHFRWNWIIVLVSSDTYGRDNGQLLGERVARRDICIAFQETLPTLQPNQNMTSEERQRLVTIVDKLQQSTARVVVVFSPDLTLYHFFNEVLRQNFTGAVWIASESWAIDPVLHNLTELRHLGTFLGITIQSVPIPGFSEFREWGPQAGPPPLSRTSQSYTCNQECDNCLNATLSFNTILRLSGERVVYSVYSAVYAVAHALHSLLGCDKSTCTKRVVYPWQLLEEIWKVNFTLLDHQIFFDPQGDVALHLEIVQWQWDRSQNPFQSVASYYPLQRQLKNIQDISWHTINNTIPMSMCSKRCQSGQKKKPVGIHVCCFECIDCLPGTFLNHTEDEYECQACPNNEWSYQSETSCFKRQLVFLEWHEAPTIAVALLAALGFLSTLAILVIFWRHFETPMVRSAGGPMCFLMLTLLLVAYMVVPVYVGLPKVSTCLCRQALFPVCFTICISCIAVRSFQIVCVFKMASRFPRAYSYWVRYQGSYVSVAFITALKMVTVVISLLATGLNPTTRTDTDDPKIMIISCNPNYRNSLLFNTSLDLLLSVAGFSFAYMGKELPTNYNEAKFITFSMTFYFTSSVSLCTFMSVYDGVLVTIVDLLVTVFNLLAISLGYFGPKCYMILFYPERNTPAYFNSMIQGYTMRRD
T1 sequence (Q7RTX0 21-852 partner): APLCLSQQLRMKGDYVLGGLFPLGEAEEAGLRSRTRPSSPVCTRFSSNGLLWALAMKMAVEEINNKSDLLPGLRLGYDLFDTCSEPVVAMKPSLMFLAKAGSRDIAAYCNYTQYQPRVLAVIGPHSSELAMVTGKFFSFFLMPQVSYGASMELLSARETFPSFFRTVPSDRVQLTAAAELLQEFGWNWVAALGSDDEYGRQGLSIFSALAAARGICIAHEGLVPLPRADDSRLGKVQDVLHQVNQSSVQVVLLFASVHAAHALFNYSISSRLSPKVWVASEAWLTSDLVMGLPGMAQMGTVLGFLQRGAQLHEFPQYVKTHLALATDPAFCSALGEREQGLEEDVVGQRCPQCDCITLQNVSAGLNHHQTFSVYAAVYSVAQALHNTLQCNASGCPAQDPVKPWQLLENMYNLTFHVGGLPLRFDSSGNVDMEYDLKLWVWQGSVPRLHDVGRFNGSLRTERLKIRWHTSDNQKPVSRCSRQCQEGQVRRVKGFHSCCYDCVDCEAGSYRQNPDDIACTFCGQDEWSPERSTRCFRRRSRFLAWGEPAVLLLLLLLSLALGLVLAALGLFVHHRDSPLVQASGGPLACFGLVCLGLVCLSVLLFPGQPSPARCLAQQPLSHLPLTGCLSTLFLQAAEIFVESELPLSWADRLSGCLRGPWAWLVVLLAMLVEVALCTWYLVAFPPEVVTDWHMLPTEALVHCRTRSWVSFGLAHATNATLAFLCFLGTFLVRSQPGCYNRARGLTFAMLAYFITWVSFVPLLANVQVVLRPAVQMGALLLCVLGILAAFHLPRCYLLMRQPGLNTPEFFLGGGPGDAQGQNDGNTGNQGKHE
In words: Ca2+ mobilization, chimera receptor. In kind it is cell-based, human/squirrel monkey. Particulars: aspartame 10mM, neotame 1mM, sucralose 2 mM; compared with hTas1R2/hTas1R3. The method in brief:
as §1

Test [4] has as its target smTas1R2:S67I/E142D+smTas1R3 (Saimiri sciureus, UniProt A3QP08, E142D/S67I). In words: Ca2+ mobilization, mutated squirrel monkey receptor. In kind it is cell-based, squirrel monkey (Saimiri sciureus). The settings on record: for response in dose-response experiment: versus smTas1R2+smTas1R3; for Bottom (B) of sigmoid dose-response fit / Top (T) of sigmoid dose-response fit: ΔF/F normalized to maximum response of hTas1R2/hTas1R3 to neotame.

The next test deals with hTas1R2:D142E+hTas1R3 (Homo sapiens, UniProt Q8TE23, D142E). In words: Ca2+ mobilization, mutated human receptor. The settings on record: aspartame 10mM, neotame 1mM, sucralose 2 mM; compared with hTas1R2/hTas1R3. In kind it is cell-based. The method in brief:
as §1

Test [5] has as its target sm(1–567)hTas1R2 + hTas1R3 (Saimiri sciureus, UniProt A3QP08, A682V/A736V/D779S/E587Q/F759L/F793L/I713V/L619P/L692M/M590I/M711T/N698S/S673P/S691G/T687I/T705P/V634L/V653A/V677M/V777A). Description: Ca2+ mobilization, chimera receptor. In kind it is cell-based, human/squirrel monkey. Particulars: aspartame 10mM, neotame 1mM, sucralose 2 mM; compared with hTas1R2/hTas1R3.

Chain of hTas1R2:D142E+hTas1R3 (Q8TE23 20-839 D142E, one chain of several): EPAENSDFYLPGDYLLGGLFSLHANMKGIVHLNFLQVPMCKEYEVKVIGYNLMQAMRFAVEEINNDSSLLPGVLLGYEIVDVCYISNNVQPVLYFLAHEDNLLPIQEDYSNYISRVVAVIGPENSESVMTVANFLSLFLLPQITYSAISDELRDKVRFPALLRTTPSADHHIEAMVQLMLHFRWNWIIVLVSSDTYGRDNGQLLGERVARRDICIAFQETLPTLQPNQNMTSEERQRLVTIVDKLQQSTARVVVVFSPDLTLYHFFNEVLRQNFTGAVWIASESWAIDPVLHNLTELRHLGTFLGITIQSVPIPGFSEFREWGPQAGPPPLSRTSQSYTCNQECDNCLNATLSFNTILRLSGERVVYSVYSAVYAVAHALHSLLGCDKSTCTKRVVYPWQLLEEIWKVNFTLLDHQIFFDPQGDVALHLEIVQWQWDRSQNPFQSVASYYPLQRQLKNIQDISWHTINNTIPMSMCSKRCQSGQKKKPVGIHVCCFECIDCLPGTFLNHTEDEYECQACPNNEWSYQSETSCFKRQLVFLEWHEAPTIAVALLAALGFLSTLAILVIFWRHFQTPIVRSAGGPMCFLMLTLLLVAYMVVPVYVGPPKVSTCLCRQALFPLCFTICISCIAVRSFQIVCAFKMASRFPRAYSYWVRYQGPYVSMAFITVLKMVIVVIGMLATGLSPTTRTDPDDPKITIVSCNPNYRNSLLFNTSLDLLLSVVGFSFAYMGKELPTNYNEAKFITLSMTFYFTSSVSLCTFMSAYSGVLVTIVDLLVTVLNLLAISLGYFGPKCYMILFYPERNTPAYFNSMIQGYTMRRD
Chain of hTas1R2:S40T/V66L/I67S/D142E+hTas1R3 (Q8TE23 20-839 S40T/V66L/I67S/D142E, one chain of several): as the sequence (Q8TE23 20-839 D142E, one chain of several) above, with S21T, V47L, I48S counted along it

The term EC50 denotes the concentration giving half of the maximal effect. `COC(=O)[C@H](Cc1ccccc1)NC(=O)[C@@H](N)CC(=O)O` [aspartame, L-α-aspartly-L-phenylalanine methyl ester] (H-Asp-Phe-OMe): the “response in dose-response experiment” value at smTas1R2/smTas1R3 is on record as “no response”; in test [4] (dose-response), “good response”. In addition, the “calcium response to sweetener” value in test [1] is given as “greatly impaired”; in test [2], “significant responses”; in test [3] it was “significantly reduced responses; also recorded: significant reduction of the response”; on hTas1R2:D142E+hTas1R3, “almost abolished; also recorded: abolishes the activity”; in test [5], “no responses”. This compound also showed a 50% effective concentration (EC50) in test [4] of 5.6 mM. In test [4], the “Bottom (B) of sigmoid dose-response fit” value is reported as −0.6682. In test [4], the “Top (T) of sigmoid dose-response fit” value worked out at 26.17.
Take `COC(=O)[C@H](Cc1ccccc1)NC(=O)[C@H](CC(=O)O)NCCC(C)(C)C` [neotame]: the entries for the “response in dose-response experiment” value (on smTas1R2/smTas1R3; in test [4] (dose-response)) were “no response” and “good responses”, respectively. Besides, the “calcium response to sweetener” value in test [1] is “greatly impaired”; in test [2] it was “significant responses”; in test [3] it was “significantly reduced responses; also recorded: significant reduction of the response”; on hTas1R2:D142E+hTas1R3, “significantly decreased”; in test [5], “no responses”. Further, the EC50 in test [4] (HEK293E cells with Gα16-gust44, dose-response, calcium mobilization) was 1 mM. The “Bottom (B) of sigmoid dose-response fit” value in test [4] is given as −5.754. Moreover, the “Top (T) of sigmoid dose-response fit” value in test [4] is on record as 56.59.
In the case of `OC[C@H]1O[C@H](O[C@]2(CCl)O[C@H](CCl)[C@@H](O)[C@@H]2O)[C@H](O)[C@@H](O)[C@H]1Cl` [sucralose], the “calcium response to sweetener” value is “significant reduction of the response” in test [3] and “significant increase of the response” in test [5].
